Assay results reported in ChEMBL document CHEMBL1147081, “Structure of the deacetylase LpxC bound to the antibiotic CHIR-090: Time-dependent inhibition and specificity in ligand binding” (Proc Natl Acad Sci U S A, 2007).
Activity calls are given as the source filed them. No cut-off for these calls is given here.

Experiments:
Rhizobium leguminosarum [1] = test: Ratio of Kcat to Km of Rhizobium leguminosarum LpxC
How it was run: (§1)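 Wild-type and site-directed mutant LpxC (E. coli, R. leguminosarum) expressed and purified, then assayed by a previously described method. Substrate was UDP-3-O-(R-3-hydroxymyristoyl)-N-acetylglucosamine, varied for Michaelis–Menten analysis. KM and kcat came from data sets pooling multiple independent experiments.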

Rhizobium leguminosarum [2] = test: Inhibition of Rhizobium leguminosarum LpxC at 0.5 uM
Rhizobium leguminosarum [3] = test: Activity of Rhizobium leguminosarum LpxC; how it was run: as §1
[4] = target: T1, UDP-3-O-acyl-N-acetylglucosamine deacetylase (Aquifex aeolicus (strain VF5)) (UniProt O67648); test: Inhibition of Aquifex aeolicus LpxC
T1 sequence (whole entry): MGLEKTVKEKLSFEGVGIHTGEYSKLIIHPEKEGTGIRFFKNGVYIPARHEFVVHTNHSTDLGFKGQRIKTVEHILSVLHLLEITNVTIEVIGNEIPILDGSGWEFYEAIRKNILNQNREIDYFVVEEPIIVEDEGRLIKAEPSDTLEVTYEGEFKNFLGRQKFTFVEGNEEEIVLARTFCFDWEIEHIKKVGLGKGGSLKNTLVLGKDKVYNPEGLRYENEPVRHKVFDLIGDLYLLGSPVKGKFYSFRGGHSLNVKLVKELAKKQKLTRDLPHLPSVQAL

[5] = target: T2, UDP-3-O-acyl-N-acetylglucosamine deacetylase (Escherichia coli K-12) (UniProt P0A725); test: Inhibition of Escherichia coli LpxC at 4 nM
T2 sequence (whole entry): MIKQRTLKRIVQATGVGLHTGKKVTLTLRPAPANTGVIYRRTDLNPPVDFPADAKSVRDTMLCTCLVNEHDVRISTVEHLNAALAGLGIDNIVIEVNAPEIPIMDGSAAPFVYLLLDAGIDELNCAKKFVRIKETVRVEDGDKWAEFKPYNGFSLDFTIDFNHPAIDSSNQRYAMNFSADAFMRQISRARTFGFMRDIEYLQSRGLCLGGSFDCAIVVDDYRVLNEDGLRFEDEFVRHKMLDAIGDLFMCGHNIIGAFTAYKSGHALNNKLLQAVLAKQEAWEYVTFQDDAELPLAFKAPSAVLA

Q: How did the kcat/Km (Rhizobium leguminosarum [1]) turn out when `C[C@@H](O)[C@H](NC(=O)c1ccc(C#Cc2ccc(CN3CCOCC3)cc2)cc1)C(=O)NO` was run?
A: The kcat/Km was 3.5 10^6/M/s.

Q: What about the inhibition (Rhizobium leguminosarum [2]) of the same compound?
A: The inhibition was 50%.

Q: And the Km (Rhizobium leguminosarum [3])?
A: The Km was 4.8 µM.

Q: And the kcat (Rhizobium leguminosarum [3])?
A: The kcat was 1.7 s⁻¹.

Q: And the Activity [4]?
A: The Activity was “Active”.

Q: What about the inhibition [5] of the same compound?
A: The inhibition was greater than 75%.
